ChEMBL document CHEMBL1133567, “5-Azidoimidacloprid and an acyclic analogue as candidate photoaffinity probes for mammalian and insect nicotinic acetylcholine receptors” (J Med Chem, 2000)

Tests used:
[1] = target: Nicotinic acetylcholine receptor; test: Binding affinity for nAChR with [3H]imidacloprid in Myzus persicae; type: protein-complex assay
[2] = target: Nicotinic acetylcholine receptor; test: Binding affinity for nAChR with [3H]imidacloprid in Drosophila; type: protein-complex assay, Drosophila melanogaster
[3] = Binding affinity for nAChR with [3H]nicotine in rat brain; type: tissue-based
Outline: (§1)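 Competition with 5 nM [3H](-)-nicotine against varied inhibitor concentrations, using 400 µg protein from rat brain membranes or 100 µg protein from recombinant rat α4β2 membranes. Incubation 30 min at 22 °C in Tris-HCl pH 7.4 buffer with NaCl, KCl, CaCl2, MgSO4, EDTA. Stopped by filtration through polyethylenimine-soaked GF/B filters. Nonspecific binding with 5 µM (-)-nicotine.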

[4] = target: Neuronal acetylcholine receptor subunit alpha-4 (Rattus norvegicus, UniProt P09483+P12390); test: Binding affinity for nAChR with [3H]-nicotine in rat alpha4 beta2 membranes; type: cell membranes; outline: as §1
Neuronal acetylcholine receptor subunit alpha-4, sequence (P09483 whole entry, one chain of several): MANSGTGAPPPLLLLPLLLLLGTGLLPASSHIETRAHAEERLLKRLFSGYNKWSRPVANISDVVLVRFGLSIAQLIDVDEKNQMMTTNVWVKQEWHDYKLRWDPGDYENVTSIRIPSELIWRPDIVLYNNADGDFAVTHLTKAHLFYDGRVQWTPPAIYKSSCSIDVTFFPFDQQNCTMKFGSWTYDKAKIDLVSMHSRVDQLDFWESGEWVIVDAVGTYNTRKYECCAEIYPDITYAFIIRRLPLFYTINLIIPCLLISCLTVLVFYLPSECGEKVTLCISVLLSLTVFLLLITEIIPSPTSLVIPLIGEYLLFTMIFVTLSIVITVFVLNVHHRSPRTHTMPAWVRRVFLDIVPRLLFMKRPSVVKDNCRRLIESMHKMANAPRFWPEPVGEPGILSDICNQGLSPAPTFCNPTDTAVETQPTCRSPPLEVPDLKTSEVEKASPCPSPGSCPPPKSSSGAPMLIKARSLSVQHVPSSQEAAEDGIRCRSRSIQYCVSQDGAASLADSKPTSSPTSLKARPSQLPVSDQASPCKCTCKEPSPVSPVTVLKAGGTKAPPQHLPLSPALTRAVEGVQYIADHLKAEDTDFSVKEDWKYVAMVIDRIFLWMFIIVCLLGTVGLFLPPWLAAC

SMILES | Ki [1] | Ki [2] | Ki [3] | Ki [4]
C/N=C(\NCc1ccc(Cl)nc1)N[N+](=O)[O-] | 12 nM | 10 nM | 3500 nM | 
[N-]=[N+]=Nc1cc(CN2CCNC2=N[N+](=O)[O-])cnc1Cl [5-AZIDOIMIDACLOPRID] | 1 nM | 15 nM | 44 nM | 4.4 nM
C/N=C(\NCc1cnc(Cl)c(N=[N+]=[N-])c1)N[N+](=O)[O-] | 4.5 nM | 13 nM | 44 nM | 
O=[N+]([O-])NC1=NCCN1Cc1ccc(Cl)nc1 [IMIDACLOPRID] | 1.9 nM | 2.1 nM | 290 nM | 50 nM
